Data on 4 compounds can be found in ChEMBL document CHEMBL2385062, “Metabolism of a potent neuroprotective hydrazide” (Bioorg Med Chem, 2013).

One data set has as its system HT-22. Briefly: Neuroprotective activity in mouse HT22 cells assessed as reduction in glutamate-induced oxidative stress incubated for 30 mins prior to glutamate-challenge measured after 20 hrs by MTT assay.
The nature of data set [1]: Neuroprotective activity in rat primary cortical neurons assessed as reduction in trophic factor withdrawal after 2 days by fluorescent live-dead assay. In kind it is functional, cell-based. Conditions: cerebral cortex neuron; call rule not given here. The method, boiled down:
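Cortical neurons from E18 rat embryos were plated at low density (1 × 10⁶ per 35 mm dish) in serum-free DMEM/F12 with N2 supplement plus compounds. After 2 days, viability was scored with a fluorescent live-dead assay as the percentage of input cells surviving. EC50 was derived from the concentration–response curves.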

Data set [2] can be described thus: Neuroprotective activity in human MC65 cells expressing C-terminal 99 amino acids from […] assessed as reduction in intracellular amyloid beta toxicity after 4 days by MTT assay. In kind it is functional, cell-based. Conditions: MC65, 96 h. The method, boiled down: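 MC65 cells from confluent cultures were plated at 4 × 10⁵ per 35 mm dish with compounds. Tetracycline was kept present (no induction) or omitted (APP-C99 induced). After 4 days, viability was read by MTT and expressed relative to plus-tetracycline controls. EC50 was calculated from concentration–response curves.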

Data set [3] deals with Liver microsomes. Briefly: Drug metabolism in human liver microsomes assessed as formation of (E)-2,2,2-trifluoro-N-(4-(hydroxymethyl)-2-methylphenyl)-N'-(3-methoxybenzylidene)acetohydrazide at 5 uM by LC/MS/MS analysis. In kind it is ADME, Microsome. In short, it runs like this: (§1)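 Parent at 5 µM was incubated with human or mouse liver microsomes, then extracted with ethyl acetate at zero time or after 5 min. Extracts were separated on a C18 reverse-phase HPLC column and analysed by LC/MS/MS in positive mode over m/z 50–1000. Metabolites were characterised from EPI-scan product ion spectra and CID pathways.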

Data set [4] concerns Blood. Briefly: Drug metabolism in BALB/c mouse blood assessed as retention time at 20 mg/kg, iv administered in corn oil by LC/MS/MS analysis. In kind it is ADME, organism-based. Details: dose 20 mg/kg, route intravenous. Conditions: in vivo. The method, boiled down:
(§2)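 Mice received parent at 20 mg/kg iv, and blood was sampled 20 min later. Metabolites were identified by the same ethyl acetate extraction and LC/MS/MS workflow as for microsomes, using a polar reverse-phase column. Mass shifts were assigned to biotransformations.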

Data set [5] relates to Liver microsomes. Briefly: Drug metabolism in human liver microsomes assessed as formation of 2,4-dimethylaniline at 5 uM by LC/MS/MS analysis. In kind it is ADME, Microsome. In short, it runs like this:
as §1
Background: Liver microsomes are a subcellular fraction often used to study metabolism.

Data set [6] relates to Blood. The data set can be described thus: Drug metabolism in BALB/c mouse blood assessed as metabolite BM1 retention time at 20 mg/kg, iv administered in corn oil by LC/MS/MS analysis. In kind it is ADME, organism-based. Also on record: dose 20 mg/kg, route intravenous. The conditions noted are these: in vivo. In short, it runs like this: as §2
Data set [7] has as its system Plasma. Briefly: Drug metabolism in mouse plasma assessed as formation of 2,4-dimethylaniline at 5 uM by LC/MS/MS analysis. The class given is ADME, cell-free.
Data set [8] is described as follows: Drug metabolism in mouse liver microsomes assessed as (E)-2,2,2-trifluoro-N-(4-(hydroxymethyl)-2-methylphenyl)-N'-(3-methoxybenzylidene)acetohydrazide retention time at 5 uM by LC/MS/MS analysis. In kind it is ADME, Microsome. The method, boiled down:
as §1

Data set [9] deals with Plasma. The data set can be described thus: Drug metabolism in mouse plasma assessed as formation of 3-methoxy benzaldehyde at 5 uM by LC/MS/MS analysis. The class given is ADME, cell-free.
A short description of data set [10]: Drug metabolism in mouse liver microsomes assessed as metabolite M4 retention time at 5 uM by LC/MS/MS analysis. In kind it is ADME, Microsome. The method, boiled down: as §1
The nature of data set [11]: Drug metabolism in mouse liver microsomes assessed as metabolite M5 retention time at 5 uM by LC/MS/MS analysis. In kind it is ADME, Microsome. In short, it runs like this:
as §1

A short description of data set [12]: Half life in mouse liver microsomes at 5 uM by LC/MS/MS analysis in presence of NADPH. In kind it is ADME, Microsome. The method, boiled down: (§3)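 Test compound at 5 µM was incubated at 37 °C with 0.5 mg/mL liver microsomes (human or mouse) in 5 mM phosphate buffer, pH 7.3, with or without 1 mM NADPH. Heat-inactivated microsomes (98 °C, 10 min) served as controls. At 0.1, 2, 5, 10 and 20 min, reactions were stopped with three volumes of ethyl acetate and centrifuged. Parent disappearance in the supernatant was followed by LC/MS/MS.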

Data set [13] is described as follows: Drug metabolism in mouse liver microsomes assessed as (E)-N'-(3,4-dihydroxybenzylidene)-N-(2,4-dimethylphenyl)-2,2,2-trifluoroacetohydrazide retention time at 5 uM by LC/MS/MS analysis. The class given is ADME, Microsome. In short, it runs like this: as §1
A short description of data set [14]: Half life in BALB/c mouse brain at 20 mg/kg, orally administered in corn oil by LC/MS/MS analysis. Conditions: po.
Data set [15] relates to Liver microsomes. The data set can be described thus: Drug metabolism in human liver microsomes assessed as formation of 2,4-dimethylhydrazine at 5 uM by LC/MS/MS analysis. The class given is ADME, Microsome. In short, it runs like this: as §1
For data set [16], the system named is Blood. Briefly: Drug metabolism in BALB/c mouse blood assessed as metabolite BM2 retention time at 20 mg/kg, iv administered in corn oil by LC/MS/MS analysis. Conditions: in vivo. In kind it is ADME, organism-based. Details: dose 20 mg/kg, route intravenous. The method, boiled down:
as §2

Data set [17] in a line: Half life in BALB/c mouse blood at 20 mg/kg, orally administered in corn oil by LC/MS/MS analysis. The conditions noted are these: po.
Data set [18] relates to Blood. The data set can be described thus: Drug metabolism in BALB/c mouse blood assessed as (E)-N-(2,4-dimethylphenyl)-2,2,2-trifluoro-N'-(3-hydroxybenzyli-dene)acetohydrazide retention time at 20 mg/kg, iv administered in corn oil by LC/MS/MS analysis. In kind it is ADME, organism-based. Also on record: dose 20 mg/kg, route intravenous. The conditions noted are these: in vivo. The method, boiled down:
as §2

Data set [19] concerns Liver microsomes. Briefly: Drug metabolism in human liver microsomes assessed as formation of 3-methoxy benzaldehyde at 5 uM by LC/MS/MS analysis. In kind it is ADME, Microsome. In short, it runs like this: as §1
In data set [20] the test system is Plasma. Briefly: Drug metabolism in mouse plasma assessed as formation of 2,4-dimethylhydrazine at 5 uM by LC/MS/MS analysis. In kind it is ADME, cell-free.
The nature of data set [21]: Drug metabolism in mouse liver microsomes assessed as formation of 3-methoxy benzaldehyde at 5 uM by LC/MS/MS analysis. The class given is ADME, Microsome. In short, it runs like this:
as §1

The nature of data set [22]: Half life in human liver microsomes at 5 uM by LC/MS/MS analysis in presence of NADPH. The class given is ADME, Microsome. In short, it runs like this: as §3
Data set [23] is described as follows: Drug metabolism in mouse liver microsomes assessed as formation of 2,4-dimethylaniline at 5 uM by LC/MS/MS analysis. In kind it is ADME, Microsome. The method, boiled down: as §1
Data set [24] concerns Liver microsomes. The data set can be described thus: Drug metabolism in human liver microsomes assessed as retention time at 5 uM by LC/MS/MS analysis. In kind it is ADME, Microsome. In short, it runs like this:
as §1

Data set [25] is described as follows: Drug metabolism in mouse liver microsomes assessed as retention time at 5 uM by LC/MS/MS analysis. In kind it is ADME, Microsome. The method, boiled down:
as §1

Data set [26] concerns Liver microsomes. Briefly: Drug metabolism in human liver microsomes assessed as formation of (E)-N-(2,4-dimethylphenyl)-2,2,2-trifluoro-N'-(3-hydroxybenzyli-dene)acetohydrazide at 5 uM by LC/MS/MS analysis. The class given is ADME, Microsome. The method, boiled down:
as §1

Data set [27] in a line: Drug metabolism in mouse liver microsomes assessed as (E)-N-(2,4-dimethylphenyl)-2,2,2-trifluoro-N'-(3-hydroxybenzyli-dene)acetohydrazide retention time at 5 uM by LC/MS/MS analysis. In kind it is ADME, Microsome. The method, boiled down:
as §1

The nature of data set [28]: Drug metabolism in mouse liver microsomes assessed as formation of 2,4-dimethylhydrazine at 5 uM by LC/MS/MS analysis. The class given is ADME, Microsome. The method, boiled down: as §1

A value given as a limit tells only on which side of the number the result lay.

As a reminder, the EC50 is the concentration at which the effect is half-maximal. Turning to `Cc1ccc(N(/N=C/c2ccc(O)c(O)c2)C(=O)C(F)(F)F)c(C)c1`, the EC50 in the data set with HT-22 was 1000 nM; in [1] it was 31 nM; in [2], 34 nM.

Turning to `Cc1ccc(N(/N=C/c2cccc(O)c2)C(=O)C(F)(F)F)c(C)c1`, the values for the EC50 (in the data set with HT-22; in data set [1]; in data set [2]) were 185 nM, 12 nM and 78 nM, respectively.

Broadly, the half-life is the time in which the quantity being followed falls by half. As for `COc1cccc(/C=N/N(C(=O)C(F)(F)F)c2ccc(C)cc2C)c1` [J147], the Drug metabolism result in the data set on Liver microsomes [3] is on record as “Active”; with Liver microsomes [5], “Not Active”; with Plasma [7], “Not Active”; in the data set with Plasma [9], “Not Active”; in the data set with Liver microsomes [15] it was “Not Active”; in the data set with Liver microsomes [19] it was “Not Active”. For the same compound, the Drug metabolism entry is given as “Not Active” in the data set on Plasma [20]; “Not Active” in data set [21]; “Not Active” in data set [23]; “Active” in the data set with Liver microsomes [26]; “Not Active” in data set [28]. Further, the Retention_time in the data set with Blood [4] is listed as 9.27 min; with Blood [6], 5.35 min; in data set [8], 7.86 min; in data set [10] it was 5.96 min; in [11], 6.82 min; in data set [13], 7.6 min. The Retention_time in the data set with Blood [16] was 5.54 min; with Blood [18], 8.04 min; with Liver microsomes [24], 10.97 min; in data set [25] it was 9.49 min; in data set [27], 8.36 min. Further, the EC50 is 20 nM with HT-22, 33 nM in [1] and 11 nM in data set [2]. Also, the half-life at 5 µM is < 4 min in data set [12] and 4.5 min in data set [22]. Also, the half-life in data set [14] and in [17] was 2.5 h each time.

As to `COc1cccc(/C=N/N(C(=O)C(F)(F)F)c2ccc(CO)cc2C)c1`, the EC50 in the data set on HT-22 came to 180 nM; in data set [1] it was 320 nM; in [2], 92 nM.
